According to paper PMC9075995 (RSC Advances, 2019):
Values after ≈ are worked out from the molar mass of the structure shown. Read-outs that look alike come from different tables or passages of the source.

Legend:
[1] = tested on: WM-115 (human melanoma); settings: read-out: Cell culture IC50; WM-115, referential compounds; cited from earlier work
[2] = tested on: NALM-6 (leukemia lymphoblastic); settings: read-out: Cell culture IC50; NALM-6, referential compounds; cited from earlier work
[3] = tested on: HL-60 (leukemia promyelocytic); settings: read-out: Cell culture IC50; HL-60, referential compounds; cited from earlier work
[4] = tested on: WM-115 (human melanoma); experiment: Anticancer activity, MTT assay; type: cell-based; settings: for IC50: Homo sapiens, WM-115, 48 h, read-out: Cell culture IC50
Method in brief: (§1)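 Human leukaemia (HL-60, NALM-6) or melanoma (WM-115) cells were exposed to the test compound for 46 h, then given MTT for a further 2 h. Fresh DMSO stocks were diluted in complete medium, with DMSO ≤0.2%. Untreated cells served as control. IC50 was taken from concentration–response curves, as mean ± SD of 4 experiments.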

[5] = tested on: S. epidermidis ATCC 12228; experiment: MIC and MBC by broth microdilution, subculture on agar; type: cell-based, Staphylococcus epidermidis; settings: for MIC: Staphylococcus epidermidis, ATCC12228
Method in brief: (§2)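 EUCAST broth microdilution used Mueller-Hinton broth for bacteria and phenol-red-free RPMI-1640 for Candida. Test compound ran at a final 31.2–1000 μg ml−1, from 80 mg ml−1 DMSO stocks, with DMSO ≤1.25%. […] For MBC/MFC, 10 μl from the MIC, 2× and 4× MIC wells was plated on agar for 24 h at 37 °C. Done in duplicate, 2 sets.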

[6] = tested on: HL-60 (leukemia promyelocytic); experiment: Anticancer activity, MTT assay; type: cell-based, human; settings: for IC50: Homo sapiens, HL-60, 48 h, read-out: Cell culture IC50; for anticancer activity in words: HL-60
Method in brief: as §1

[7] = tested on: C. albicans ATCC 10231; experiment: MIC and MFC by broth microdilution, subculture on agar; type: cell-based, Candida albicans; settings: for MBC/MFC: C. albicans ATCC 10231, second line per compound, subculture on agar 24 h, 37 °C; for MIC: Candida albicans, ATCC10231
Method in brief: as §2

[8] = tested on: P. aeruginosa ATCC 25619; experiment: MIC and MBC by broth microdilution, subculture on agar; type: cell-based; settings: Pseudomonas aeruginosa, ATCC25619
Method in brief: as §2

[9] = tested on: S. aureus ATCC 29213; experiment: as above; type: cell-based, Staphylococcus aureus; settings: for MBC/MFC: S. aureus ATCC 29213, second line per compound, subculture on agar 24 h, 37 °C; for MIC: Staphylococcus aureus, ATCC29213
Method in brief: as §2

[10] = tested on: Supercoiled plasmid pUC57 DNA; experiment: Cleavage of pUC57 DNA, agarose gel electrophoresis; type: biochemical; settings: 37 °C, 24 h, pH 7.2, gel electrophoresis
Method in brief: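 Supercoiled pUC57 plasmid (4634 bp) in 10 mM Tris–HCl/50 mM NaCl, pH 7.2, was incubated with the test compound (50, 100, 200, 300, 400 μM) at 37 °C for 24 h. Samples ran on 1% agarose at 75 V in TAE, were stained with Midori green and imaged under UV. Band intensities gave the fraction of each DNA form. Control was DNA with matching DMSO in buffer. Done in triplicate.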

[11] = tested on: E. faecalis ATCC 29212; experiment: MIC and MBC by broth microdilution, subculture on agar; type: cell-based, Enterococcus faecalis; settings: for MBC/MFC: second line per compound, subculture on agar 24 h, 37 °C; for MIC: Enterococcus faecalis, ATCC29212
Method in brief: as §2

[12] = tested on: NALM-6 (leukemia lymphoblastic); experiment: Anticancer activity, MTT assay; type: cell-based, human; settings: for IC50: Homo sapiens, NALM-6, 48 h, read-out: Cell culture IC50; for anticancer activity in words: NALM-6
Method in brief: as §1

[13] = tested on: P. vulgaris ATCC 8427; experiment: MIC and MBC by broth microdilution, subculture on agar; type: cell-based, Proteus vulgaris; settings: for MBC/MFC: P. vulgaris ATCC 8427, second line per compound, subculture on agar 24 h, 37 °C; for MIC: Proteus vulgaris, ATCC8427
Method in brief: as §2

[14] = tested on: human foreskin fibroblasts HFF-1 (ATCC-SCRC-1041); experiment: Cytotoxicity on normal fibroblasts, MTT reduction assay; type: cell-based; settings: for metabolic activity higher than untreated control cells: HFF-1, low concentrations 3.9–31.2 μM
Method in brief: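 HFF-1 fibroblasts were seeded at 1 × 10^5/well in DMEM with 15% FCS and pen/strep and grown 48 h (37 °C, 5% CO2). They were exposed 24 h to the test compound (25 mM DMSO stocks; final 3.9–500 μM). Cells were washed and given MTT (1.5 mg ml−1) for 2 h. Formazan was dissolved overnight in 20% SDS in DMF/water and read at 550 nm. Viability is relative to 2% DMSO control; IC50 came from trend-line equations. Two experiments, duplicates each.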

IC50 [4] [µM]	MIC [5] [µg/mL]	IC50 [6] [µM]	MIC [7] [µg/mL]	MIC [8] [µg/mL]	MIC [9] [µg/mL]	MIC [11] [µg/mL]	IC50 [12] [µM]	MIC [13] [µg/mL]	Molecule	MBC/MFC [7] [µg/mL]	MBC/MFC [9] [µg/mL]	effect on supercoiled plasmid DNA (cleavage of Form I) [10]	MBC/MFC ([11]; E. faecalis ATCC 29212) [µg/mL]	MBC/MFC [13] [µg/mL]	also measured
									N.N.O=C([O-])C1(C(=O)[O-])CCC1.[Pt+2] [Carboplatin]						IC50 [1]: 422 ± 50.2 µM; IC50 [2]: 700 ± 200 nM; IC50 [3]: 4300 ± 1300 nM
									N.N.[Cl][Pt][Cl] [Cisplatin]						IC50 [1]: 18.2 ± 4.3 µM; IC50 [2]: 700 ± 300 nM; IC50 [3]: 800 ± 100 nM
> 1000	> 1000	584 ± 84.3	> 1000	> 1000	> 1000	> 1000	569 ± 21.9	> 1000	Cc1cc(C)n(C(N)=S)n1 [Compound 1a, 1-[amino(thioxo)methyl]-3,5-dimethyl-1H-pyrazole]	>1000	>1000	did not affect the DNA	>1000	>1000	
481 ± 39.4	> 1000	506 ± 47.1	1000 (≈ 5.46 mM)	> 1000	1000 (≈ 5.46 mM)	> 1000	469 ± 44.4	1000 (≈ 5.46 mM)	CCc1cc(CC)n(C(N)=S)n1 [Compound 1b, 1-[amino(thioxo)methyl]-3,5-diethyl-1H-pyrazole]	1000 (≈ 5.46 mM)	>1000	did not affect the DNA	>1000	1000 (≈ 5.46 mM)	
752 ± 118	62.5 (≈ 0.285 mM)	618 ± 32	> 1000	> 1000	1000 (≈ 4.56 mM)	500 (≈ 2.28 mM)	152 ± 26.7	> 1000	NC(=S)n1nc(-c2ccccc2)cc1O [Compound 1c, 1-[amino(thioxo)methyl]-5-hydroxy-3-phenyl-1H-pyrazole]	>1000	>1000		>1000	>1000	
90.9 ± 10.2	250 (≈ 1.59 mM)	779 ± 125	> 1000	> 1000	1000 (≈ 6.36 mM)	250 (≈ 1.59 mM)	615 ± 60.9	> 1000	Cc1cc(O)n(C(N)=S)n1 [Compound 1d, 1-[amino(thioxo)methyl]-5-hydroxy-3-methyl-1H-pyrazole]	>1000	>1000	did not affect the DNA	>1000	>1000	
									Cc1cc(C)n(C(N)=S)n1.Cc1ccc(C(C)C)cc1.[Cl][Ru][Cl] [Compound 2a]		125	no influence	125	>1000	metabolic activity higher than untreated control cells [14]: 39–45%
									Cc1ccc(C(C)C)cc1.Cc1ccc(C(C)C)cc1.[Cl][Ru][Cl].[Cl][Ru][Cl] [Dimer, dichloro(p-cymene)ruthenium(II)dimer, reference compound]	>1000	>1000	no effect	>1000	>1000	anticancer activity in words ([4]; WM-115): inactive; anticancer activity in words [6]: inactive; anticancer activity in words [12]: inactive
									[(η^6-p-cymene)Ru(1-[amino(thioxo)methyl]-3,5-diethyl-1H-pyrazole)Cl2 [Compound 2b]		125	cleavage the DNA Form I into Form II and Form III	62.5	>1000	metabolic activity higher than untreated control cells [14]: 39–45%
									[(η^6-p-cymene)Ru(1-[amino(thioxo)methyl]-5-hydroxy-3-methyl-1H-pyrazole) Cl2 [Compound 2d]	>1000	500	cleavage the DNA Form I into Form II and Form III	1000	1000	activity stronger than cisplatin (fold, from IC50 values) ([4]; WM-115): above 2 fold; anticancer activity in words [6]: inactive; viability of HFF-1 cells ([14]; HFF-1, 24 h, over tested range 3.9–500 μM): ≥ 80%; anticancer activity in words [12]: inactive
									[(η^6-p-cymene)Ru(1-[amino(thioxo)methyl]-5-hydroxy-3-phenyl-1H-pyrazole)Cl2 [Compound 2c]	>1000	62.5	no influence	<31.2	>1000	activity (MIC) stronger than ligand 1c ([5]; S. epidermidis ATCC 12228): more than 2 fold; activity (MIC) stronger than ligand 1c ([11]; E. faecalis ATCC 29212): > 16 fold
